Measured values: ChEMBL document CHEMBL3091373, “Phenylspirodrimanes with anti-HIV activity from the sponge-derived fungus Stachybotrys chartarum MXH-X73” (J Nat Prod, 2013)
pEC50: −log10 of the molar value.

Key:
[1] = system: Human immunodeficiency virus 1; experiment: Antiviral activity against HIV-1 expressing reverse transcriptase K103N/P225H double mutant infected in human 293T cells co-transfected with VSVG protein assessed as inhibition of viral-replication incubated 15 mins prior to viral-infection measured after 48 hrs by luciferase reporter gene assay; assay type: functional, organism-based; settings: Human immunodeficiency virus 1, HEK-293T
Procedure, shortened: (§1)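 VSV-G-pseudotyped single-cycle HIV made by Ca3(PO4)2 co-transfection of 293T cells with env-deficient pNL4-3.luc.R-E- (wild-type or RT mutant) vector; medium changed 16 h post-transfection, supernatant harvested at 48 h, filtered, diluted to 0.2 ng p24/mL. Target 293T cells seeded 6 × 10^4/well the day before; compounds in DMSO added 15 min pre-infection; luciferase of lysates read 48 h post-infection.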

[2] = system: Human immunodeficiency virus 1; experiment: Antiviral activity against HIV-1 expressing reverse transcriptase K103N/G190A double mutant infected in human 293T cells co-transfected with VSVG protein assessed as inhibition of viral-replication incubated 15 mins prior to viral-infection measured after 48 hrs by luciferase reporter gene assay; assay type: functional, organism-based; settings: Human immunodeficiency virus 1, HEK-293T; procedure, shortened: as §1
[3] = system: Human immunodeficiency virus 1; experiment: Antiviral activity against HIV-1 expressing reverse transcriptase K103N/V108I double mutant infected in human 293T cells co-transfected with VSVG protein assessed as inhibition of viral-replication incubated 15 mins prior to viral-infection measured after 48 hrs by luciferase reporter gene assay; assay type: functional, organism-based; settings: Human immunodeficiency virus 1, HEK-293T; procedure, shortened: as §1
[4] = system: Human immunodeficiency virus 1; experiment: Antiviral activity against HIV-1 expressing reverse transcriptase L100I/K103N double mutant infected in human 293T cells co-transfected with VSVG protein assessed as inhibition of viral-replication incubated 15 mins prior to viral-infection measured after 48 hrs by luciferase reporter gene assay; assay type: functional, organism-based; settings: Human immunodeficiency virus 1, HEK-293T; procedure, shortened: as §1
[5] = system: Human immunodeficiency virus 1; experiment: Antiviral activity against HIV-1 expressing reverse transcriptase K103N mutant infected in human 293T cells co-transfected with VSVG protein assessed as inhibition of viral-replication incubated 15 mins prior to viral-infection measured after 48 hrs by luciferase reporter gene assay; assay type: functional, organism-based; settings: Human immunodeficiency virus 1, HEK-293T; procedure, shortened: as §1
[6] = system: Human immunodeficiency virus 1; experiment: Antiviral activity against wild-type HIV-1 infected in human 293T cells co-transfected with VSVG protein assessed as inhibition of viral-replication incubated 15 mins prior to viral-infection measured after 48 hrs by luciferase reporter gene assay; assay type: functional, organism-based; settings: Human immunodeficiency virus 1, HEK-293T; procedure, shortened: as §1
HEK-293T = experiment: Cytotoxicity against human 293T cells at 10 uM after 48 hrs; assay type: cell-based
Procedure, shortened: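 293T cells at the anti-HIV assay culture conditions (seeded 6 × 10^4 cells/well the day before), compound in DMSO incubated 48 h without virus; viability read with a cell proliferation assay kit.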

[7] = system: Human immunodeficiency virus 1; experiment: Antiviral activity against wild-type HIV-1 infected in HEK293T cells co-transfected with VSVG protein assessed as time required for 50% failure of viral replication at 10 uM by luciferase reporter gene assay; assay type: functional, HEK-293T
Procedure, shortened: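 Time-of-addition run: HEK 293T cells seeded 6 × 10^4/well, held overnight at 37 °C, then infected with VSVG/HIV-wt pseudoparticles (t = 0 at particle addition). Compounds added at a final 10 μM at 0, 2, 4, 6, 8, 10, 12, 14 or 16 h. Cells lysed 48 h post-infection and luciferase activity measured.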

[8] = system: Human immunodeficiency virus 1; experiment: Ratio of EC50 for HIV-1 expressing reverse transcriptase K103N/P225H double mutant to EC50 for wild-type HIV-1; assay type: functional
Procedure, shortened: (§2)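 Fold change, computed as the EC50 against each VSV-G-pseudotyped NNRTI-resistant RT-mutant HIV-1 divided by the EC50 against wild-type pseudovirus. Both EC50s come from the 293T single-cycle luciferase infection assay, with compound added 15 min before infection and read at 48 h.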

[9] = system: Human immunodeficiency virus 1; experiment: Ratio of EC50 for HIV-1 expressing reverse transcriptase K103N/G190A double mutant to EC50 for wild-type HIV-1; assay type: functional; procedure, shortened: as §2
[10] = system: Human immunodeficiency virus 1; experiment: Ratio of EC50 for HIV-1 expressing reverse transcriptase K103N/V108I double mutant to EC50 for wild-type HIV-1; assay type: functional; procedure, shortened: as §2
[11] = system: Human immunodeficiency virus 1; experiment: Ratio of EC50 for HIV-1 expressing reverse transcriptase L100I/K103N double mutant to EC50 for wild-type HIV-1; assay type: functional; procedure, shortened: as §2
[12] = system: Human immunodeficiency virus 1; experiment: Ratio of EC50 for HIV-1 expressing reverse transcriptase K103N mutant to EC50 for wild-type HIV-1; assay type: functional; procedure, shortened: as §2
[13] = target: Human immunodeficiency virus type 1 reverse transcriptase (Human immunodeficiency virus 1) (UniProt Q72547); experiment: (§3) Inhibition of HIV-1 reverse transcriptase after 1 hr by spectrophotometry
Procedure, shortened: (§4)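 RNA-dependent DNA polymerase activity. Started with reverse transcriptase, 1 h at 37 °C. Product captured on streptavidin plate 1 h at 37 °C, TMB 15 min, stopped with H2SO4, OD450. Dose-response EC50.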

[14] = target: Human immunodeficiency virus type 1 reverse transcriptase (Human immunodeficiency virus 1, UniProt Q72547); experiment: as §3; procedure, shortened: as §4

Cc1ccnc2c1NC(=O)c1cccnc1N2C1CC1 [NEVIRAPINE]
pEC50 [1]: 4.63 | pEC50 [2]: 4.28 | pEC50 [3]: 5.12 | pEC50 [4]: 5.48 | pEC50 [5]: 5.64 | pEC50 [6]: 7.64

COC(=O)CC[C@@H](C(=O)O)N1Cc2c(cc(O)c3c2O[C@]2(C3)[C@H](C)CC[C@H]3C(C)(C)[C@H](O)CC[C@@]32C)C1=O
Activity (HEK-293T): Non-toxic

C[C@@H]1CC[C@H]2C(C)(C)[C@H](O)CC[C@]2(C)[C@@]12Cc1c(O)cc3c(c1O2)CN([C@@H](CCC(=O)O)C(=O)O)C3=O
Activity (HEK-293T): Non-toxic

COC(=O)[C@H](CCC(=O)O)N1Cc2c(cc(O)c3c2O[C@]2(C3)[C@H](C)CC[C@H]3C(C)(C)[C@H](O)CC[C@@]32C)C1=O
Activity (HEK-293T): Non-toxic

Cc1cc(O)c2c(c1C=O)O[C@]1(C2)[C@H](C)CC[C@H]2C(C)(C)[C@H](O)CC[C@@]21C
Activity (HEK-293T): Non-toxic

C[C@@H]1CC[C@H]2C(C)(C)[C@H](O)CC[C@]2(C)[C@@]12Cc1c(O)cc(CO[C@H]3O[C@H](CO)[C@@H](O)[C@H](O)[C@H]3O)c(C=O)c1O2
Activity (HEK-293T): Non-toxic

C[C@@H]1CC[C@H]2C(C)(C)[C@H](O)CC[C@]2(C)[C@@]12Cc1c(O)cc3c(c1O2)CN(CCCCN1Cc2c(cc(O)c4c2O[C@]2(C4)[C@H](C)CC[C@H]4C(C)(C)[C@H](O)CC[C@@]42C)C1=O)C3=O
Activity (HEK-293T): Non-toxic

Cc1nnc(C(=O)NC(C)(C)c2nc(C(=O)NCc3ccc(F)cc3)c(O)c(=O)n2C)o1
Time [7]: 17.78 h

C[C@@H]1CC[C@H]2C(C)(C)[C@H](O)C(O)C[C@]2(C)[C@@]12Cc1c(O)cc(CO)c(C=O)c1O2 (some centres undefined)
Activity (HEK-293T): Non-toxic

Cc1cn([C@H]2C[C@H](N=[N+]=[N-])[C@@H](CO)O2)c(=O)[nH]c1=O [ZIDOVUDINE]
Time [7]: 11.59 h

C[C@@H]1CC[C@H]2C(C)(C)[C@H](O)[C@H](O)C[C@]2(C)[C@@]12Cc1c(O)cc(CO[C@H]3O[C@H](CO)[C@@H](O)[C@H](O)[C@H]3O)c(C=O)c1O2
Activity (HEK-293T): Non-toxic

CC(=O)CN1Cc2c(cc(O)c3c2O[C@]2(C3)[C@H](C)CC[C@H]3C(C)(C)[C@H](O)CC[C@@]32C)C1=O
Ratio EC50 [8]: 0.7 | Ratio EC50 [9]: 1.7 | Ratio EC50 [10]: 1.6 | Ratio EC50 [11]: 2.8 | Ratio EC50 [12]: 0.8 | pEC50 [1]: 5.21 | pEC50 [2]: 4.85 | pEC50 [3]: 4.88 | pEC50 [4]: 4.62 | pEC50 [5]: 5.15 | inhibition [13]: Dose-dependent effect | pEC50 [14]: 4.30 | Time [7]: 12.66 h | Activity (HEK-293T): Non-toxic | pEC50 [6]: 5.08

O=C1Nc2ccc(Cl)cc2[C@@](C#CC2CC2)(C(F)(F)F)O1 [EFAVIRENZ]
Time [7]: 13.06 h

C[C@@H]1CC[C@H]2C(C)(C)[C@H](O)CC[C@]2(C)[C@@]12Cc1c(O)cc3c(c1O2)CN(CCCCCN1Cc2c(cc(O)c4c2O[C@]2(C4)[C@H](C)CC[C@H]4C(C)(C)[C@H](O)CC[C@@]42C)C1=O)C3=O
Activity (HEK-293T): Non-toxic

C[C@@H]1CC[C@H]2C(C)(C)[C@H](O)CC[C@]2(C)[C@@]12Cc1c(O)cc(CO)c(C=O)c1O2
Activity (HEK-293T): Non-toxic
